From ChEMBL document CHEMBL3856201, “5,10b-Ethanophenanthridine amaryllidaceae alkaloids inspire the discovery of novel bicyclic ring systems with activity against drug resistant cancer cells” (2016)
Active and inactive are the calls of the source. No cut-off for these calls is given here.

Columns and labels:
[1] = Antiproliferative activity against human HeLa cells after 48 hrs by MTT assay; format: functional
How it was run: (§1)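 HeLa cells were cultured in DMEM + 10% FBS and MCF-7 cells in RPMI + 10% FBS, both at 37 °C under 5% CO2. Compounds were diluted from DMSO stocks and applied for 48 h. Viability was read by MTT relative to DMSO control. The value is the concentration reducing viability by 50%, ±SD from two independent experiments of 4 replicates each.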

[2] = Antiproliferative activity against human MCF7 cells after 48 hrs by MTT assay; format: functional; conditions: MCF7, 48 h; how it was run: as §1
[3] = Antiproliferative activity against drug-resistant human A549 cells up to 100 uM after 48 to 96 hrs by MTT assay relative to control; format: functional
How it was run: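 A549 cultures in RPMI with 10% heat-inactivated FBS were treated across a concentration range up to 100 µM, with phenyl arsine oxide as the nondiscriminate cytotoxic reference. Growth curves were read by MTT assay. Two independent experiments, each in 4 replicates.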

HeLa S3 = assay: Inhibition of translation in human HeLaS3 assessed as induction of intact polysomes at 50 uM after 1 hr by UV-based […] method; format: functional
How it was run: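 HeLa S3 cells were exposed to 50 µM compound for 1 h, then analysed by polysome profiling against a DMSO-treated control profile.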

[4] = Antiproliferative activity against drug-sensitive human Hs683 cells after 48 to 96 hrs by MTT assay; format: functional; conditions: Hs 683
How it was run: (§2)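 MTT read-out. T98G and Hs683 cells were grown in DMEM with 10% FBS, glutamine, gentamicin and penicillin-streptomycin at 37 °C and 5% CO2. Compounds came from 100 or 50 mM DMSO stocks and were tested at 0.001–100 µM for 48–96 h. Controls were 0.1% DMSO (negative) and 1 µM phenyl arsine oxide (positive). The value is the mean concentration giving 50% viability loss; replicate number varied.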

[5] = Antiproliferative activity against drug-resistant human U373 cells after 48 to 96 hrs by MTT assay; format: functional, U-373MG ATCC; conditions: U373 MG
How it was run: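 Culture was RPMI with 10% heat-inactivated FBS plus glutamine and antibiotics for U373 cells. Compound exposure was 0.001–100 µM for 48–96 h, with 0.1% DMSO and 1 µM phenyl arsine oxide as controls. The MTT assay gave the average concentration cutting viability by 50%; replicate numbers varied.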

[6] = Antiproliferative activity against drug-resistant human U251 cells after 48 to 96 hrs by MTT assay; format: functional; conditions: U-251
How it was run: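 U251 cells were kept in 10% MEM with glutamine, gentamicin and penicillin-streptomycin at 37 °C and 5% CO2. After seeding they were grown 24–72 h and then given compounds at 0.001–100 µM (from 100 or 50 mM DMSO stocks) for 48–96 h. Viability was read by MTT. Vehicle control was 0.1% DMSO; 1 µM phenyl arsine oxide served as positive control. The result is the average 50%-viability-reducing concentration.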

[7] = Antiproliferative activity against drug-resistant human U87 cells after 48 to 96 hrs by MTT assay; format: functional, U-87MG ATCC; conditions: U-87 MG
How it was run: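 U87 cells grown in DMEM with glutamine, gentamicin and penicillin-streptomycin (37 °C, 95% humidity, 5% CO2) were seeded and then treated with 0.001–100 µM compound for 48–96 h. Readout was MTT. Controls were 0.1% DMSO and 1 µM phenyl arsine oxide. The value is the average concentration reducing viability 50%.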

[8] = Antiproliferative activity against drug-resistant human T98G cells after 48 to 96 hrs by MTT assay; format: functional; how it was run: as §2
[9] = Antiproliferative activity against patient-derived TMZ-sensitive GBM 090909 cells after 48 to 96 hrs by MTT assay; format: functional; conditions: Homo sapiens
How it was run: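 Primary GBM neurosphere cultures came from resected patient tumour. Tissue was minced, dissociated with 100 U/mL collagenase in neurobasal medium for 30 min at 37 °C, filtered through 70 µm, spun at 200 × g for 5 min, and grown in ultra-low attachment wells in neurobasal medium with B27. Compounds were applied at 0.001–100 µM for 48–96 h. MTT gave the average 50%-viability concentration.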

[10] = Antiproliferative activity against patient-derived TMZ-resistant GBM 031810 cells over-expressing MGMT after 48 to 96 hrs by MTT assay; format: functional; conditions: Homo sapiens
[11] = Antiproliferative activity against patient-derived paclitaxel-sensitive NCI-H1993 cells after 48 to 96 hrs by MTT assay; format: functional; conditions: Homo sapiens
[12] = Antiproliferative activity against patient-derived paclitaxel-resistant NCI-H2073 cells after 48 to 96 hrs by MTT assay; format: functional; conditions: Homo sapiens
[13] = Antiproliferative activity against human MES-SA cells after 48 to 96 hrs by MTT assay; format: functional
How it was run: (§3)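 Parent MES-SA and MES-SA/Dx5 uterine sarcoma cells were grown in RPMI-1640 with 10% FBS. The Dx5 line was kept in 500 nM doxorubicin after stepwise selection from 100 nM in twofold steps, about 2 passages per step. MTT assay used 0.001–100 µM compound for 48–96 h, with 0.1% DMSO and 1 µM phenyl arsine oxide controls. The ratio is the Dx5 GI50 divided by the parent GI50.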

[14] = Antiproliferative activity against human MES-SA/Dx5 cells after 48 to 96 hrs by MTT assay; format: functional; how it was run: as §3
NCI-H1993 = assay: Potentiation of paclitaxel-induced cytotoxicity against patient-derived paclitaxel-sensitive NCI-H1993 cells assessed as reduction in cell viability up to 100 uM after 96 hrs by Celltiter-Glo luminescent assay; format: functional, cell-based; conditions: Homo sapiens
How it was run: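 NCI-H1993 cells were seeded at 4×10^3 per well and grown 24 h. […] Viability was read by CellTiter-Glo luminescence. Predicted additivity was calculated by Bliss independence, Exy = Ex + Ey − ExEy.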

MES-SA = assay: Selectivity ratio of GI50 for human MES-SA/Dx5 cells to GI50 for human MES-SA cells; format: functional; how it was run: as §3
[15] = Antiproliferative activity against drug-resistant human A549 cells after 48 to 96 hrs by MTT assay; format: functional
How it was run: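 A549 cells grown in RPMI with 10% heat-inactivated FBS, 4 mM glutamine and antibiotics at 37 °C under 5% CO2. Compounds came from 100 or 50 mM DMSO stocks and were tested at 0.001–100 µM for 48–96 h. Read-out was MTT. The value is the mean concentration giving 50% viability loss, with varied replicate numbers. Controls were 0.1% DMSO (negative) and 1 µM phenyl arsine oxide (positive).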

| SMILES | GI50 [1] | GI50 [2] | also measured |
| --- | --- | --- | --- |
| COc1cc2c(cc1O)C[N@@]1CC[C@@]23C=CC(=O)C[C@H]13 | > 100 µM | > 100 µM | – |
| COc1cc2c(cc1O)CN(C(=O)C(F)(F)F)CCC21C=CC(=O)C=C1 | > 100 µM | > 100 µM | – |
| COc1cc2c(cc1O)C[N@@]1CC[C@@]23C=C/C(=N/O)C[C@H]13 | > 100 µM | > 100 µM | – |
| O=C1C=C[C@]23CC[N@](Cc4cscc42)[C@H]3C1 | 25 µM | 44 µM | – |
| COc1cc([C@@H]2c3cc4c(cc3[C@H](O)[C@H]3COC(=O)[C@H]23)OCO4)cc(OC)c1OC [PODOFILOX] | – | – | inhibition (INH) [3]: 50% |
| COc1cc2c(cc1OC)C1(C=CC(=O)C=C1)CCN(C(=O)C(F)(F)F)C2 | 83 µM | > 100 µM | – |
| COc1cc2c(cc1OCc1ccccc1)C1(C=CC(=O)C=C1)CCN(C(=O)C(F)(F)F)C2 | 34 µM | 34 µM | – |
| COc1cc2c(cc1OCc1ccccc1)[C@@]13C=CC(=O)C[C@@H]1[N@](CC3)C2 | 17 µM | 17 µM | – |
| O=C1C=CC2(C=C1)CCN(C(=O)C(F)(F)F)Cc1cc(OCc3ccccc3)c(OCc3ccccc3)cc12 | 17 µM | 25 µM | – |
| CO[C@@H]1C=C[C@@]23c4cc5c(cc4CN(C[C@@H]2O)[C@H]3C1)OCO5 | – | – | inhibition (HeLa S3): Active |
| COc1cc2c(cc1OCc1ccccc1)C[N@@]1CC[C@@]23C=CC(=O)C[C@H]13 | 12 µM | 15 µM | – |
| O=C1C=CC2(C=C1)CCN(C(=O)C(F)(F)F)Cc1cc3c(cc12)OCCO3 | 21 µM | 34 µM | – |
| O=C1C=CC2(C=C1)CCN(C(=O)C(F)(F)F)Cc1c2sc2ccccc12 | 10 µM | 7 µM | GI50 [4]: 5 µM; GI50 [5]: 7 µM; GI50 [6]: 4 µM; GI50 [7]: 6 µM; GI50 [8]: 15 µM; GI50 [9]: 7 µM; GI50 [10]: 8 µM; GI50 [11]: 12 µM; GI50 [12]: 50 µM; GI50 [13]: 5 µM; GI50 [14]: 5 µM; Activity (NCI-H1993): Active |
| O[C@H]1[C@H]2c3cc4c(cc3CN3CCC(=C[C@@H]1O)[C@H]23)OCO4 | – | – | inhibition (HeLa S3): Active |
| O=C1C=C[C@]23CC[N@](Cc4ccsc42)[C@H]3C1 | 8 µM | 12 µM | – |
| O=C1C=C[C@]23CC[N@](Cc4cccc(OCc5ccccc5)c42)[C@H]3C1 | 7 µM | 11 µM | – |
| O=C1C=CC2(C=C1)CCN(C(=O)C(F)(F)F)Cc1cccc(OCc3ccccc3)c12 | 11 µM | 14 µM | – |

| SMILES | GI50 [1] | GI50 [2] | also measured |
| --- | --- | --- | --- |
| COc1cc2c(cc1OC)[C@@]13C=CC(=O)C[C@@H]1[N@](CC3)C2 | 64 µM | > 100 µM | – |
| O=C1C=CC2(C=C1)CCN(C(=O)C(F)(F)F)Cc1c2ccc2c1OCO2 | > 100 µM | > 100 µM | – |
| O=C1C=C[C@]23CC[N@](Cc4cc(OCc5ccccc5)ccc42)[C@H]3C1 | 8 µM | 14 µM | – |
| C#CCCCC(=O)Oc1cc2c(cc1OC)[C@@]13C=CC(=O)C[C@@H]1[N@](CC3)C2 | 43 µM | 53 µM | – |
| COc1cc2c(cc1OC(=O)c1ccccc1)C[N@@]1CC[C@@]23C=CC(=O)C[C@H]13 | 35 µM | 45 µM | – |
| Cn1nnc2c(C(N)=O)ncn2c1=O [TEMOZOLOMIDE] | – | – | GI50 [9]: 50 µM; GI50 [10]: > 1000 µM |
| CC[C@]1(O)C[C@@H]2CN(CCc3c([nH]c4ccccc34)[C@@](C(=O)OC)(c3cc4c(cc3OC)N(C)[C@H]3[C@@](O)(C(=O)OC)[C@H](OC(C)=O)[C@]5(CC)C=CCN6CC[C@]43[C@@H]65)C2)C1 [VINBLASTINE] | – | – | RatioGI50 (MES-SA): >1000 |
| O=C1C=C[C@]23CC[N@](Cc4cc5c(cc42)OCO5)[C@H]3C1 | 25 µM | 24 µM | – |
| O=C1C=C[C@]23CC[N@](Cc4cc5c(cc42)OCCO5)[C@H]3C1 | 13 µM | 19 µM | – |
| O=C1C=CC2(C=C1)CCN(C(=O)C(F)(F)F)Cc1cc(OCc3ccccc3)ccc12 | 16 µM | 40 µM | – |
| O[C@H]1C=C[C@@]23c4cc5c(cc4CN(C[C@@H]2O)[C@H]3C1)OCO5 | – | – | GI50 [4]: 27 µM; GI50 [5]: 53 µM; GI50 [6]: 41 µM; GI50 [7]: 38 µM; GI50 [8]: 99 µM |
| COc1cc2c(cc1OCc1ccccc1)CN(C(=O)C(F)(F)F)CCC21C=CC(=O)C=C1 | 38 µM | 48 µM | – |
| O=C1C=C[C@]23CC[N@](Cc4cc(OCc5ccccc5)c(OCc5ccccc5)cc42)[C@H]3C1 | 3 µM | 4 µM | GI50 [4]: 6 µM; GI50 [5]: 7 µM; GI50 [6]: 5 µM; GI50 [7]: 5 µM; GI50 [8]: 7 µM; GI50 [15]: 4 µM; GI50 [13]: 2 µM; GI50 [14]: 7 µM |
| COc1cc2c(cc1OC(C)=O)C[N@@]1CC[C@@]23C=CC(=O)C[C@H]13 | > 100 µM | > 100 µM | – |
| O=C1C=C[C@]23CC[N@](Cc4c2ccc2c4OCO2)[C@H]3C1 | 61 µM | 73 µM | – |
| O=C1C=CC2(C=C1)CCN(C(=O)C(F)(F)F)Cc1cc3c(cc12)OCO3 | 24 µM | 30 µM | – |
